Screening data (PubChem)
PglD DTNB: blocks C. jejuni PglD acetyltransferase activity; purified PglD enzyme, DTNB colorimetric CoA detection; inhibition, % at 12.5 µM; hit rate 0.098% among 360,000; AID 602405; in the data active = inhibition above about 16%, passing the limit was not always enough
rRNA inh HTS: selective bacterial rRNA inhibition in E. coli; GFP signal change (wild-type ribosome), % (test concentration not listed); hit rate 1.6% among 350,000; E. coli WT GFP vs humanized-ribosome RFP mutants, fluorescence, 24 h; active compounds read low; DMSO median 0, no signal -100;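 active = significant combined selectivity score with lowered wild-type GFP, culture density cut under 30%, mutant RFP and density less affected; inactive = any of these conditions unmet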
XiGFP reactiv: X-chromosome reactivation activator. XiGFP mouse fibroblasts, % GFP-positive cells imaging, 3 d; cells co-treated with 5-aza-dC sensitizer; scaled so ellipticine positive control = 100%. activation, % at 7.58 µM. hit rate 0.055% among 360,000;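 active = mean normalized replicate activation at least 10% and every replicate at or above 10%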
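Material: SV40-immortalized XiGFP fibroblast cells, line 68-5-11 | Buffer or medium: DMEM containing 5-aza-dC | Dosing: One concentration, pinned | Times: 3 d treatment, 15 min room-temperature fixation | Controls: Ellipticine 6 µM positive control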
RAD52 anneal inh: inhibitors of human RAD52 DNA annealing | P43351 | recombinant RAD52 DNA annealing, FRET fluorescence | inhibition, % at 18.7 µM | hit rate 0.46% among 360,000 | AID 651710;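 active = every replicate showing at least 50% inhibition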
RAD54 branch: inhibitors of human RAD54 branch migration. Q92698. RAD54 Holliday junction branch migration, FAM/BHQ fluorescence. inhibition, % at 10.4 µM. hit rate 0.14% among 360,000;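 active = mean normalized replicate activity at least 40 and at least half of replicates scoring 40 or more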;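 note: inhibitors cause a drop in the FAM fluorescence signal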
Target sequence (Q92698 whole entry, looked up): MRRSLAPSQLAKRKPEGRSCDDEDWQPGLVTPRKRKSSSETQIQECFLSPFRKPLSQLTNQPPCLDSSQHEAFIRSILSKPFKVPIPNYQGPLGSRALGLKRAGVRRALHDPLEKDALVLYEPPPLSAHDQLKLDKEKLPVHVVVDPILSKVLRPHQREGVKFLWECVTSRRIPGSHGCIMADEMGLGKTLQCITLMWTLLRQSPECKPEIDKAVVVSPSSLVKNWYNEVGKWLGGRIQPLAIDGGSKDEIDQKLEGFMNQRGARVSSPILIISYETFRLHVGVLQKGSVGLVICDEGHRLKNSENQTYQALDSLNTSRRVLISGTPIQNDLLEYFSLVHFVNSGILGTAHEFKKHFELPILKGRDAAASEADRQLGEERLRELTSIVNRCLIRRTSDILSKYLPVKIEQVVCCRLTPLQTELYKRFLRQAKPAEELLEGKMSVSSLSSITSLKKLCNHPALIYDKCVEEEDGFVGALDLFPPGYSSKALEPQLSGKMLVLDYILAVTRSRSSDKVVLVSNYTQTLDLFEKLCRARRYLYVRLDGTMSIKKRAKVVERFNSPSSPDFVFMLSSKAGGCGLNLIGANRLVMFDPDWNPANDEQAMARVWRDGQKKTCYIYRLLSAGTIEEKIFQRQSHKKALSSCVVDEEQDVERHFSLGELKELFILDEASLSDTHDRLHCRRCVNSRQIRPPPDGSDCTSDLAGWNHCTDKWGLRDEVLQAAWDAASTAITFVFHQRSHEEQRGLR
E-selectin induc: E-selectin induction on HUVECs | P16581 | activation, % at 7.58 µM | hit rate 0.37% among 260,000 | AID 686992 | HUVEC E-selectin immunofluorescence imaging; normalized: neutral wells 0, TNF-alpha wells 100;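 active = mean E-selectin-positive cell signal at least 10% of the positive control, reached in at least 60% of replicates, without over 20% cell loss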
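Test system: HUVEC; input: 3,000 HUVEC/well; measured by: immunofluorescence imaging; read-out: % PE-positive cells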
Large screens that a line does not name were inactive. Rows were chosen to be rich in hits. Some 2% of all compounds tested hit in one or more screens of this group.

O=C(Nc1ccc(C(F)(F)F)cc1)N1C[C@@H]2N[C@H](C1)C2c1ccc(-c2cccc(F)c2)cc1 (stereo partly specified)	RAD52 anneal inh 62.1 (no result: PglD DTNB, RAD54 branch)
Oc1ccc(N2CCN(c3ccnc4cc(Cl)ccc34)CC2)cc1	rRNA inh HTS -37.5 (no result: E-selectin induc)
O=C(Nc1ccc(S(=O)(=O)Nc2ncccn2)cc1)c1cnc(Cl)c(Cl)c1	none (no result: PglD DTNB, RAD54 branch)
CCCc1nc2oc3ccccc3c(=O)c2c(=O)n1-c1ccccc1	rRNA inh HTS -30
COc1ccc(NC(=O)N[C@@H]2CC[C@@H](CCn3cc(-c4ccc(F)cc4)nn3)O[C@@H]2CO)cc1	none
C[C@@H]1CN([C@@H](C)CO)S(=O)(=O)c2ccc(C#Cc3ccc(F)cc3)cc2O[C@@H]1CN(C)C(=O)CN(C)C	none
N#Cc1c(N)[nH]c(C(=O)c2ccccc2)c1-c1ccc(Cl)cc1	rRNA inh HTS -44 (no result: PglD DTNB, RAD54 branch, E-selectin induc)
CCC(=O)N(C)C[C@H]1Oc2ncc(-c3cccc(OC)c3)cc2C(=O)N([C@H](C)CO)C[C@H]1C	none
O=C(c1ccc(F)cc1)N1CCOC(c2nc(-c3ccc(F)cc3)no2)C1 (stereo unspecified)	rRNA inh HTS -25.0
C[C@H]1CN([C@@H](C)CO)S(=O)(=O)c2ccc(C#CC3CCCCC3)cc2O[C@H]1CN(C)Cc1cccnc1	none
COc1ccc(S(=O)(=O)Nc2ccc3c(c2)C(=O)N([C@H](C)CO)C[C@@H](C)[C@@H](CN(C)C(=O)Nc2cccc4ccccc24)O3)cc1	E-selectin induc 75
C/C=C/c1ccc(C2[C@H]3CNC[C@@H]2N3Cc2nccs2)cc1 (stereo partly specified)	none (no result: PglD DTNB, RAD54 branch)
CO[C@H]1CC[C@@H]2CCOc3c(C#N)cccc3C(=O)N(C)[C@H](C)C(=O)N(C)C[C@@H]1O2	none
Cc1ccc(S(=O)(=O)N2[C@@H](c3ccccc3F)C(C(=O)O)=CC[C@H]2c2cccs2)cc1	rRNA inh HTS -16
CN(C)CCCN(C(=O)c1ccc2c(c1)CCCC2)c1nc2ccc(F)cc2s1	none (no result: rRNA inh HTS, XiGFP reactiv, RAD52 anneal inh, E-selectin induc)
Cc1nn(C)c(C(=O)Nc2ccn(C34CC5CC(CC(C5)C3)C4)n2)c1[N+](=O)[O-]	rRNA inh HTS -32 (no result: PglD DTNB, RAD54 branch)
CC(C)CC#Cc1ccc([C@@H]2[C@@H](CO)N3CCCCN(C(=O)Nc4ccccc4)C[C@H]23)cc1	none (no result: RAD52 anneal inh)
O=[N+]([O-])c1ccccc1/C=N/Nc1nc(N2CCCC2)nc(N2CCCC2)n1	rRNA inh HTS -12 (no result: E-selectin induc)
CCN(CC)c1ccc(/C=C(\C#N)C(N)=O)cc1	none (no result: PglD DTNB, RAD54 branch)
COC(=O)[C@@H](Cc1ccccc1)N[C@H](/C=C/c1ccccc1)[C@@H](O)Cc1ccccc1	none (no result: PglD DTNB, RAD54 branch)
COc1cccc(C(=O)Nc2ccc3c(c2)C(=O)N(C)C[C@H](OC)[C@H](C)CN(C)[C@H](C)CO3)c1	none
COc1cc(NC(=O)C(c2ccccc2)c2ccccc2)c(C(=O)O)cc1OC	rRNA inh HTS -24 (no result: E-selectin induc)
COc1ccccc1N(C(=O)c1snc(C(N)=O)c1N)C(C(=O)NCc1ccccc1)c1ccc(O)cc1 (stereo unspecified)	none
CO[C@H]1CN(C)C(=O)c2ccc(NC(=O)c3ccc(Oc4ccccc4)cc3)cc2OC[C@H](C)NC[C@@H]1C	RAD52 anneal inh 50.8
Cc1ccc(-n2c(C(C)C)nc3oc4ccccc4c(=O)c3c2=O)cc1	rRNA inh HTS -32 (no result: PglD DTNB, RAD54 branch)
O=C(CN1CCN(c2ccc(O)cc2)CC1)Nc1cc(S(=O)(=O)N2CCCC2)ccc1Cl	rRNA inh HTS -21.1 (no result: PglD DTNB, RAD54 branch)
C#CCOCCOCCOCCNc1nc(N2CCN(C(=O)CCCCCCCCCCNC(=O)[C@H](CCCCN)n3cc(CCO)nn3)CC2)nc(N2CCN(C(=O)CCCCCCCCCCNC(=O)[C@H](CCCCN)n3cc(CCO)nn3)CC2)n1	RAD54 branch 50 (no result: rRNA inh HTS, XiGFP reactiv, RAD52 anneal inh, E-selectin induc)
CCOc1cc(/C=N/n2cnnc2)ccc1O	none (no result: XiGFP reactiv, E-selectin induc)
